Legend:
MCF7 [1] = assay: Metabolic stability in human MCF7 cells assessed as cellular dihydroceramide levels at up to 10 uM after 24 hrs by LC-MS/MS analysis; format: ADME, cell-based; details: mcf7, 24 h
In short: (§1)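 MCF7 cells grown in parallel with proliferation sets, treated with compound in ethanol (<0.1%) for 24 h (or time course at 10 μM); Bligh & Dyer lipid extracts analysed by LC-MS/MS on triple quadrupole in positive-ion MRM; quantified against spiked-matrix calibration curves with internal standard, linear regression; levels normalized to phospholipid (pmol/nmol Pi), compared with control cells.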

MCF7 [2] = assay: Metabolic stability in human MCF7 cells assessed as cellular dihydroceramide levels at 40 uM after 24 hrs by LC-MS/MS analysis; format: ADME, cell-based; details: mcf7, 24 h; in short: as §1
MCF7 [3] = assay: Metabolic stability in human MCF7 cells assessed as cellular C16-dihydroceramide levels after 24 hrs by LC-MS/MS analysis; format: ADME, cell-based; details: mcf7, 24 h; in short: as §1
MCF7 [4] = assay: Metabolic stability in human MCF7 cells assessed as cellular dihydrsphingosine levels at 40 uM after 24 hrs by LC-MS/MS analysis relative to control; format: ADME, cell-based; details: mcf7, 24 h; in short: as §1
MCF7 [5] = assay: Antiproliferative activity against human MCF7 cells after 24 hrs by trypan blue exclusion assay; format: functional, cell-based; details: MCF7, 24 h
MCF7 [6] = assay: Antiproliferative activity against human MCF7 cells assessed as inhibition of cell growth at 10 uM after 24 hrs by trypan blue exclusion assay; format: functional, cell-based
MCF7 [7] = assay: Metabolic stability in human MCF7 cells assessed as C18-ceramide levels at 20 uM after 24 hrs by LC-MS/MS analysis relative to control; format: ADME, cell-based; details: mcf7, 24 h; in short: as §1
MCF7 [8] = assay: Metabolic stability in human MCF7 cells assessed as C14-ceramide levels at 20 uM after 24 hrs by LC-MS/MS analysis relative to control; format: ADME, cell-based; details: mcf7, 24 h; in short: as §1
MCF7 [9] = assay: Metabolic stability in human MCF7 cells assessed as C16-ceramide levels at 20 uM after 24 hrs by LC-MS/MS analysis relative to control; format: ADME, cell-based; details: mcf7, 24 h; in short: as §1
MCF7 [10] = assay: Metabolic stability in human MCF7 cells assessed as C24:1-ceramide levels at 20 uM after 24 hrs by LC-MS/MS analysis relative to control; format: ADME, cell-based; details: mcf7, 24 h; in short: as §1
MCF7 [11] = assay: Metabolic stability in human MCF7 cells assessed as C24-ceramide levels at 20 uM after 24 hrs by LC-MS/MS analysis relative to control; format: ADME, cell-based; details: mcf7, 24 h; in short: as §1
MCF7 [12] = assay: Metabolic stability in human MCF7 cells assessed as ceramide species levels at up to 5 uM after 24 hrs by LC-MS/MS analysis; format: ADME, cell-based; details: mcf7, 24 h; in short: as §1
MCF7 [13] = assay: Metabolic stability in human MCF7 cells assessed as C18-ceramide levels at 10 uM after 24 hrs by LC-MS/MS analysis relative to control; format: ADME, cell-based; details: mcf7, 24 h; in short: as §1
MCF7 [14] = assay: Metabolic stability in human MCF7 cells assessed as C14-ceramide levels at 10 uM after 24 hrs by LC-MS/MS analysis relative to control; format: ADME, cell-based; details: mcf7, 24 h; in short: as §1
MCF7 [15] = assay: Metabolic stability in human MCF7 cells assessed as C16-ceramide levels at 10 uM after 24 hrs by LC-MS/MS analysis relative to control; format: ADME, cell-based; details: mcf7, 24 h; in short: as §1
MCF7 [16] = assay: Metabolic stability in human MCF7 cells assessed as cellular ceramide levels at 10 uM after up to 30 hrs by LC-MS/MS analysis; format: ADME, cell-based; details: mcf7, 30 h; in short: as §1
MCF7 [17] = assay: Metabolic stability in human MCF7 cells assessed as endogenous 2-OH-ceramide levels at 2.5 to 20 uM after 24 hrs by LC-MS/MS analysis; format: ADME, cell-based; details: mcf7, 24 h; in short: as §1
MCF7 [18] = assay: Metabolic stability in human MCF7 cells assessed as cellular ceramide levels at up to 25 uM after 24 hrs by LC-MS/MS analysis; format: ADME, cell-based; details: mcf7, 24 h; in short: as §1
MCF7 [19] = assay: Metabolic stability in human MCF7 cells assessed as cellular sphingosine levels at up to 25 uM after 24 hrs by LC-MS/MS analysis; format: ADME, cell-based; details: mcf7, 24 h; in short: as §1
MCF7 [20] = assay: Metabolic stability in human MCF7 cells assessed as endogenous sphingosine levels at 10 uM after 24 hrs by LC-MS/MS analysis; format: ADME, cell-based; details: mcf7, 24 h; in short: as §1
MCF7 [21] = assay: Metabolic stability in human MCF7 cells assessed as cellular dihydroceramide levels at up to 5 uM after 24 hrs by LC-MS/MS analysis; format: ADME, cell-based; details: mcf7, 24 h; in short: as §1

| Structure (SMILES) | Stability (MCF7 [1]) | fold change (FC) (MCF7 [2]) | fold change (FC) (MCF7 [3]) | fold change (FC) (MCF7 [4]) | IC50 (MCF7 [5]) | fold change (FC) (MCF7 [7]) | fold change (FC) (MCF7 [8]) | fold change (FC) (MCF7 [9]) | fold change (FC) (MCF7 [10]) | fold change (FC) (MCF7 [11]) | Stability (MCF7 [16]) | Stability (MCF7 [17]) | Stability (MCF7 [18]) | Stability (MCF7 [19]) | Stability (MCF7 [4]) | also measured |
| --- | --- | --- | --- | --- | --- | --- | --- | --- | --- | --- | --- | --- | --- | --- | --- | --- |
| CCCCCCCCCCCCCCC[C@@H](O)[C@H](CO)NC(=O)CCCCC | Stable | 7 | 13 | 5 | 38 µM |  |  |  |  |  |  |  |  |  |  | Stability (MCF7 [6]): Stable |
| CCCCCCCCCCCCC/C=C/[C@@H](O)[C@H](CO)NC(=O)CCCCC |  |  |  |  | 12 µM | 80 | 40 | 20 | 5 | 0.2 |  |  |  |  |  |  |
| CCCCCCCCCCCCC/C=C/[C@@H](O)[C@H](CO)NC(=O)[C@@H](O)CCCC |  |  |  |  |  | 30 | 20 | 7 | 4 | 2 | Stable | Stable | Stable | Stable |  |  |

More lines, main results first:

| Stability (MCF7 [1]) | fold change (FC) (MCF7 [2]) | fold change (FC) (MCF7 [3]) | fold change (FC) (MCF7 [4]) | IC50 (MCF7 [5]) | fold change (FC) (MCF7 [7]) | fold change (FC) (MCF7 [8]) | fold change (FC) (MCF7 [9]) | fold change (FC) (MCF7 [10]) | fold change (FC) (MCF7 [11]) | Stability (MCF7 [16]) | Stability (MCF7 [17]) | Stability (MCF7 [18]) | Stability (MCF7 [19]) | Stability (MCF7 [4]) | Structure (SMILES) | also measured |
| --- | --- | --- | --- | --- | --- | --- | --- | --- | --- | --- | --- | --- | --- | --- | --- | --- |
|  |  |  |  |  |  |  |  |  |  | Stable | Stable | Stable | Stable |  | CCCCCCCCCCCCC/C=C/[C@@H](O)[C@H](CO)NC(=O)[C@H](O)CCCC | Stability (MCF7 [12]): Stable; fold change (FC) (MCF7 [13]): 5; fold change (FC) (MCF7 [14]): 3; fold change (FC) (MCF7 [15]): 1.7; Stability (MCF7 [20]): Stable |
| Stable | 19 | 25 | 16 | 12 µM |  |  |  |  |  |  |  |  |  | Unstable | CCCCCCCCCCCCCCC[C@@H](O)[C@H](CO)NC(=O)[C@@H](O)CCCC |  |
| Stable |  |  |  | 8 µM |  |  |  |  |  |  |  |  |  | Stable | CCCCCCCCCCCCCCC[C@@H](O)[C@H](CO)NC(=O)[C@H](O)CCCC | Stability (MCF7 [3]): Stable; Stability (MCF7 [21]): Stable |
